ChEMBL document CHEMBL4270513, “Replacement of Arg with Nle and modified D-Phe in the core sequence of MSHs, Ac-His-D-Phe-Arg-Trp-NH2, leads to hMC1R selectivity and pigmentation” (Eur J Med Chem, 2018)
Square brackets hold non-standard residues; d marks the D form. Peptide text beside a SMILES is read from it. dPhe(4-CF3) = N[C@H](Cc1ccc(C(F)(F)F)cc1)C(=O)O; dPhe(4-Br) = N[C@H](Cc1ccc(Br)cc1)C(=O)O; dPhe(4-Cl) = N[C@H](Cc1ccc(Cl)cc1)C(=O)O; dPhe(4-F) = N[C@H](Cc1ccc(F)cc1)C(=O)O; Nle = CCCC[C@H](N)C(=O)O

Experiments:
Melanocortin receptor 5 [1] = target: T1, Melanocortin receptor 5 (Homo sapiens, UniProt P33032); assay: Displacement of [125I]-[Nle4,d-Phe7]-alpha-MSH from human MC5R expressed in HEK293 cells at 10 uM after 40 mins by gamma counting analysis relative to control; format: cell-based
In short: (§1)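 Binding efficiency = maximal % displacement of [125I]-NDP-α-MSH observed at 10 μM peptide; 0% displacement at 10 μM scored as no binding.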

Melanocortin receptor 3 [2] = target: T2, Melanocortin receptor 3 (Homo sapiens, UniProt P41968); assay: Displacement of [125I]-[Nle4,d-Phe7]-alpha-MSH from human MC3R expressed in HEK293 cells at 10 uM after 40 mins by gamma counting analysis relative to control; format: cell-based; in short: as §1
[3] = target: T3, Melanocyte-stimulating hormone receptor (Homo sapiens, UniProt Q01726); assay: Displacement of [125I]-[Nle4,d-Phe7]-alpha-MSH from human MC1R expressed in HEK293 cells at 10 uM after 40 mins by gamma counting analysis relative to control; format: cell-based; in short: as §1
Melanocortin receptor 3 [4] = target: T2, Melanocortin receptor 3; assay: Displacement of [125I]-[Nle4,d-Phe7]-alpha-MSH from human MC3R expressed in HEK293 cells after 40 mins by gamma counting analysis; format: cell-based
Melanocortin receptor 4 [5] = target: T4, Melanocortin receptor 4 (Homo sapiens, UniProt P32245); assay: Agonist activity at human MC4R expressed in HEK293 cells after 3 mins by cAMP assay; format: functional, cell-based
Melanocortin receptor 5 [6] = target: T1, Melanocortin receptor 5; assay: Agonist activity at human MC5R expressed in HEK293 cells at 10 uM after 3 mins by cAMP assay relative to MT-2; format: functional, cell-based
In short: (§2)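 cAMP produced at a single 10 μM peptide concentration, expressed as % of the response to MT-II run as control; 0% accumulation reported as no activity.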

Melanocortin receptor 3 [7] = target: T2, Melanocortin receptor 3; assay: Agonist activity at human MC3R expressed in HEK293 cells after 3 mins by cAMP assay; format: functional, cell-based
Melanocortin receptor 3 [8] = target: T2, Melanocortin receptor 3; assay: Agonist activity at human MC3R expressed in HEK293 cells at 10 uM after 3 mins by cAMP assay relative to MT-2; format: functional, cell-based; in short: as §2
[9] = target: T3, Melanocyte-stimulating hormone receptor; assay: Agonist activity at human MC1R expressed in HEK293 cells at 10 uM after 3 mins by cAMP assay relative to MT-2; format: functional, cell-based; in short: as §2
[10] = target: T3, Melanocyte-stimulating hormone receptor; assay: Agonist activity at human MC1R expressed in HEK293 cells after 3 mins by cAMP assay; format: functional, cell-based
Melanocortin receptor 5 [11] = target: T1, Melanocortin receptor 5; assay: Agonist activity at human MC5R expressed in HEK293 cells after 3 mins by cAMP assay; format: functional, cell-based
[12] = target: T3, Melanocyte-stimulating hormone receptor; assay: Displacement of [125I]-[Nle4,d-Phe7]-alpha-MSH from human MC1R expressed in HEK293 cells after 40 mins by gamma counting analysis; format: cell-based
Melanocortin receptor 4 [13] = target: T4, Melanocortin receptor 4; assay: Displacement of [125I]-[Nle4,d-Phe7]-alpha-MSH from human MC4R expressed in HEK293 cells after 40 mins by gamma counting analysis; format: cell-based

T2 sequence (P41968 whole entry): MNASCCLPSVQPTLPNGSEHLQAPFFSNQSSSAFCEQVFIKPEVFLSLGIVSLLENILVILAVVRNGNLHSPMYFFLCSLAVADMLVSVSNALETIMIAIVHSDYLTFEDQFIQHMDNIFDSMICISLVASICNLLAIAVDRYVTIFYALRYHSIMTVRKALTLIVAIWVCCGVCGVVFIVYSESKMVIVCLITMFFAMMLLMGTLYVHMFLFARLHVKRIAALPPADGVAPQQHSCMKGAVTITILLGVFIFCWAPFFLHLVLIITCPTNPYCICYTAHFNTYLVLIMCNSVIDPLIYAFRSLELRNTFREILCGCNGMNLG
T4 sequence (P32245 whole entry): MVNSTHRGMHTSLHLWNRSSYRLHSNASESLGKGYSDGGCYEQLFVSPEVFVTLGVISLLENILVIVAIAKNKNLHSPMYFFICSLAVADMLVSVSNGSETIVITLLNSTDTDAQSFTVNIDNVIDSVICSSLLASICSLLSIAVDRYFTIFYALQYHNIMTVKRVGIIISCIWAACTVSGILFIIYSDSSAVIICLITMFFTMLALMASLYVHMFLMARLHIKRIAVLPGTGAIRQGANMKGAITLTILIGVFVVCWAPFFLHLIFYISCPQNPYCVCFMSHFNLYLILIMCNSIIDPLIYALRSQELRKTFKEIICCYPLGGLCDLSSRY
T1 sequence (P33032 whole entry): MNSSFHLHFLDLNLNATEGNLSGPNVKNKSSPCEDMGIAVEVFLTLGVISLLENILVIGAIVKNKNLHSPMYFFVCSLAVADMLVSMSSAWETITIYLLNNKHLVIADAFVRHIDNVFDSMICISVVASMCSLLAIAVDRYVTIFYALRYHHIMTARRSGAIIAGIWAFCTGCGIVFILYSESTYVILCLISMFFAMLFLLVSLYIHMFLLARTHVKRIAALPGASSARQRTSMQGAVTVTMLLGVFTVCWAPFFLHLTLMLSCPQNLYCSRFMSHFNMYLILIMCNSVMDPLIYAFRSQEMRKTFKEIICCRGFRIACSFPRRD

In the case of `CCCC[C@H](NC(=O)[C@@H](Cc1ccc(Cl)cc1)NC(=O)[C@H](Cc1cnc[nH]1)NC(C)=O)C(=O)N[C@@H](Cc1c[nH]c2ccccc12)C(N)=O` (Ac-H[dPhe(4-Cl)][Nle]W-NH2), the %max (Melanocortin receptor 5 [1]) is reported as 0%, the %max (Melanocortin receptor 3 [2]) is reported as 45% and the %max [3] is reported as 81%. It also gave an IC50 (Melanocortin receptor 3 [4]) greater than 1000 nM, an EC50 (Melanocortin receptor 4 [5]) of 17 nM and an Activity (Melanocortin receptor 5 [6]) of 52%. For the same compound, the EC50 (Melanocortin receptor 3 [7]) was 116 nM, the Activity (Melanocortin receptor 3 [8]) was 87% and the Activity [9] was 100%. The EC50 [10] was 6.5 nM, the EC50 (Melanocortin receptor 5 [11]) was 433 nM and the IC50 [12] was 122 nM. The IC50 (Melanocortin receptor 4 [13]) was greater than 1000 nM.
Work on `CCCC[C@H](NC(=O)[C@@H](Cc1ccc(F)cc1)NC(=O)[C@H](Cc1cnc[nH]1)NC(C)=O)C(=O)N[C@@H](Cc1c[nH]c2ccccc12)C(N)=O` (Ac-H[dPhe(4-F)][Nle]W-NH2) yielded a %max (Melanocortin receptor 5 [1]) of 0%, a %max (Melanocortin receptor 3 [2]) of 13% and a %max [3] of 33%. It also gave an IC50 (Melanocortin receptor 3 [4]) greater than 1000 nM, an EC50 (Melanocortin receptor 4 [5]) of 280 nM and an Activity (Melanocortin receptor 5 [6]) of 0%. It also gave an EC50 (Melanocortin receptor 3 [7]) of 315 nM, an Activity (Melanocortin receptor 3 [8]) of 100% and an Activity [9] of 100%. It also gave an EC50 [10] of 25 nM, an IC50 [12] of 243 nM and an IC50 (Melanocortin receptor 4 [13]) greater than 1000 nM.
Work on `CCCC[C@H](NC(=O)[C@@H](Cc1ccccc1)NC(=O)[C@@H]1CCCN1C(C)=O)C(=O)N[C@@H](Cc1c[nH]c2ccccc12)C(N)=O` (Ac-P[dF][Nle]W-NH2) yielded a %max (Melanocortin receptor 5 [1]) of 0%, a %max (Melanocortin receptor 3 [2]) of 65% and a %max [3] of 0%. It also gave an IC50 (Melanocortin receptor 3 [4]) greater than 1000 nM, an Activity (Melanocortin receptor 5 [6]) of 0% and an Activity (Melanocortin receptor 3 [8]) of 0%. The Activity [9] was 0%.
Compound `CCCC[C@H](NC(=O)[C@@H](Cc1ccc(Br)cc1)NC(=O)[C@@H]1CCCN1C(C)=O)C(=O)N[C@@H](Cc1c[nH]c2ccccc12)C(N)=O` (Ac-P[dPhe(4-Br)][Nle]W-NH2) has a %max (Melanocortin receptor 5 [1]) of 0%, a %max (Melanocortin receptor 3 [2]) of 76% and a %max [3] of 30%. The IC50 (Melanocortin receptor 3 [4]) was greater than 1000 nM, the Activity (Melanocortin receptor 5 [6]) was 0% and the EC50 (Melanocortin receptor 3 [7]) was greater than 1000 nM. For the same compound, the Activity (Melanocortin receptor 3 [8]) was 23.1%, the Activity [9] was 39% and the EC50 [10] was greater than 1000 nM. The IC50 [12] was 80 nM and the IC50 (Melanocortin receptor 4 [13]) was 10 nM.
With `CCCC[C@H](NC(=O)[C@@H](Cc1ccc(C(F)(F)F)cc1)NC(=O)[C@@H]1CCCN1C(C)=O)C(=O)N[C@@H](Cc1c[nH]c2ccccc12)C(N)=O` (Ac-P[dPhe(4-CF3)][Nle]W-NH2) the %max (Melanocortin receptor 5 [1]) was 0%, the %max (Melanocortin receptor 3 [2]) was 33% and the %max [3] was 0%. It also gave an IC50 (Melanocortin receptor 3 [4]) greater than 1000 nM, an Activity (Melanocortin receptor 5 [6]) of 0% and an Activity (Melanocortin receptor 3 [8]) of 0%. The Activity [9] was 0% and the IC50 (Melanocortin receptor 4 [13]) was 2.1 nM.
With `CCCC[C@H](NC(=O)[C@@H](Cc1ccc(Cl)cc1)NC(=O)[C@@H]1CCCN1C(C)=O)C(=O)N[C@@H](Cc1c[nH]c2ccccc12)C(N)=O` (Ac-P[dPhe(4-Cl)][Nle]W-NH2) the %max (Melanocortin receptor 5 [1]) was 0%, the %max (Melanocortin receptor 3 [2]) was 35% and the %max [3] was 18%. The IC50 (Melanocortin receptor 3 [4]) was greater than 1000 nM, the Activity (Melanocortin receptor 5 [6]) was 0% and the EC50 (Melanocortin receptor 3 [7]) was greater than 1000 nM. For the same compound, the Activity (Melanocortin receptor 3 [8]) was 23.1%, the Activity [9] was 63% and the EC50 [10] was 3 nM. The IC50 [12] was 1.9 nM.
`CCCC[C@H](NC(=O)[C@@H](Cc1ccc(F)cc1)NC(=O)[C@@H]1CCCN1C(C)=O)C(=O)N[C@@H](Cc1c[nH]c2ccccc12)C(N)=O` (Ac-P[dPhe(4-F)][Nle]W-NH2) gave a %max (Melanocortin receptor 5 [1]) of 0%, a %max (Melanocortin receptor 3 [2]) of 35% and a %max [3] of 28%. The IC50 (Melanocortin receptor 3 [4]) was 46.8 nM, the Activity (Melanocortin receptor 5 [6]) was 0% and the EC50 (Melanocortin receptor 3 [7]) was greater than 1000 nM. For the same compound, the Activity (Melanocortin receptor 3 [8]) was 56%, the Activity [9] was 46% and the EC50 [10] was greater than 1000 nM. The IC50 [12] was 0.74 nM.
